Columns and labels:
Format in all cases: functional, cell-based
KB = experiment: Cytotoxicity against human KB cells after 72 hrs
In short: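 KB cells from the American Type Culture Collection; growth monitored after 72 h incubation with compound. IC50 taken as the drug concentration giving 50% growth inhibition.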

A549 = experiment: Cytotoxicity against human A549 cells by SRB assay
HL-60 = experiment: Cytotoxicity against human HL60 cells by SRB assay

SMILES | IC50 (KB) | IC50 (A549) | IC50 (HL-60)
COc1cc(/C=C/CO)cc(OC)c1OC/C=C(\C)CCC=C(C)C [NELUMOL A] | 3 µM | 34 µM | 6.7 µM
COc1cc(/C=C/C=O)cc(OC)c1OCc1ccccc1 | 640 µM |  | 
COc1cc(/C=C/C=O)cc(OC)c1OC/C=C(\C)CCC=C(C)C [NELUMAL A] | 2.6 µM | 22 µM | 12 µM
COc1cc(/C=C/CO)cc(OC)c1OCc1ccccc1 | 860 µM |  | 
COc1cc(/C=C/CO)cc(OC)c1OCC=C(C)C | 7.8 µM |  | 
